# High-throughput results from PubChem BioAssay.
# Lmaj promast = Leishmania major promastigote growth inhibition. Leishmania major promastigotes, resazurin fluorescence viability. 200,000 tested, 9% active. inhibition, % at 10 µM;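 also: promastigotes grown with compound for 44 hours at 28 °C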
# Arbovirus anti = blocks arbovirus infection | 200,000 tested, 0.37% active | arbovirus infection cell-based antiviral screen | inhibition, % at 10 µM; in the data active = inhibition above about 30%
# Rad51 HR inh = Rad51 (human) homologous recombination inhibition; AID 1385; hRad51 DNA strand exchange, fluorescence dequenching; 200,000 tested, 0.085% active; Q06609; inhibition, % at 10 µM;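 active = inhibition above 40% at the single screening dose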;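 also: 0% = DMSO control wells and 100% = blanks with heterologous ssDNA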
#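 Read-out basis: percent inhibition relative to plate controls and blanks / Assay system: human Rad51 nucleoprotein filaments preassembled on unlabelled ssDNA / Timing: filaments 15 min 37 °C, then compound 30 min / Control set: per-plate controls and blanks / Technique: fluorescence dequenching at 485/520 nm / Compound: 10 µM final, single point / Also added: Fluorescein- and BHQ1-tagged 47-mer duplex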
# CHOP inhibitor = blocks CHOP induction under ER stress | CHO-K1 CHOP-promoter luciferase, tunicamycin-induced, 15-18 h | inhibition, % at 10 µM | 220,000 tested, 3.8% active | AID 2732;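 active = compounds that reduced the stress-induced luciferase reporter signal by more than about 70% of percent inhibition, limit read from the data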;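 also: 0% = tunicamycin plus vehicle and 100% = wells without tunicamycin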
# PKD1 inh = PKD1 (human) kinase inhibition; Q15139; PKD1 kinase fluorescence polarization assay; inhibition, % (test concentration not listed); 200,000 tested, 0.056% active; AID 797
# Wee1 degr inh = blocks degradation of human Wee1 kinase | P30291 | HeLa Luc-Wee1K328M stability, luciferase luminescence; 100% = proteasome inhibitor MG132 effect | reporter increase, % at 5 µM | 220,000 tested, 1.2% active | AID 1321;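 active = activation above the mean of all tested compounds plus 3 SD, set per screening run, cut at about 8.8% in these data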;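 also: cells exposed to compound for 20 h before luminescence read; 0% = DMSO alone and 100% = MG132 at 30 µM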
# Starred values were filed as active, the others as inactive; i = inactive; . = no result given. Most compounds without a hit are left out; they make up all but 12% or so of the library. Rule as the data show it, unless noted: active = inhibition above about 50%; inactive = the rest.
SMILES,Lmaj promast,Arbovirus anti,Rad51 HR inh,CHOP inhibitor,PKD1 inh,Wee1 degr inh
CCOC(=O)c1c(C)n(C)c2ccc(OCC(O)CN(CC)CC)cc12 (configuration not stated),99*,1,-7,49,-7,-3
Cc1ccc(CN(CC2CCCO2)C(=O)CN2C(=O)C(C(C)C)Oc3ccccc32)o1 (configuration not stated),-1,0,.,16,-1,-3
Cc1cccn2c(=O)c3cc(C(=O)N(C)C)n(C)c3nc12,87*,3,-4,6,11,3
O=C(Cn1c(=O)oc2cc(S(=O)(=O)N3CCCC3)ccc21)N1CCN(c2ccccn2)CC1,100*,-5,-5,-2,-21,-3
O=C(NCc1cccc(F)c1)C1CCN(C(=O)c2sccc2-n2cccc2)CC1,3,8,.,9,7,-4
Cc1ccc(-c2cc(C(=O)N/N=C/c3c(C)nn(-c4ccccc4)c3C)[nH]n2)cc1,71*,-18,.,36,-8,2
CCOc1ccc(NC(=O)NCCCn2c(C)nc3cc(C)c(C)cc32)cc1,15,-6,1,10,1,-2
Oc1ccc(C=Nc2ccc(N3CCOCC3)cc2)c(O)c1,1,-14,.,28,-5,0
CC(=O)N(/C=C1\SC(=S)N(c2ccccc2)C1=O)c1ccccc1,.,.,.,-10,.,10*
CC(=O)Nc1ccc(S(=O)(=O)N2CCN(CC(=O)N3CCOCC3)CC2)cc1,.,.,-18,7,.,6
Cc1ccc(C(c2nnnn2C2CCCC2)N2CCc3ccccc32)cc1 (configuration not stated),13,6,13,2,2,9.1*
CCN(CC(=O)Nc1ccc(N2CCOCC2)cc1)CC(=O)NC(C)(C)C,-4,1,.,21,-6,-3
Cc1ccc2ncccc2c1NS(=O)(=O)c1ccccc1,4,4,-1,82*,5,-2
O=C(Nc1ccc(Oc2ccc3ccccc3c2)cc1)c1ccco1,17,7,4,18,-2,-1
CC(NC(N)=O)C(=O)Nc1ccc(Cl)c(S(=O)(=O)Nc2ccc(Br)cc2)c1 (configuration not stated),-8,-1,0,-14,-10,1
Cc1ccc(OCCOc2ccc(Cl)cc2Cl)c([N+](=O)[O-])n1,37,14,.,-41,-12,1
Oc1ccc(Br)cc1/C=N/Nc1ncc(-c2ccccc2)cn1,-9,-18,.,55,-7,-2
CCN(CC)C(=O)c1cn(CCC#N)nc1-c1ccc(F)cc1,-6,5,1,-4,6,3
Cc1oc2ncnc(N)c2c1C,5,3,-10,2,1,-3
CC1/C(=C\c2ccc(Cl)cc2)C(=O)C2CC1C2(C)C (configuration not stated),-4,-9,1,76*,-7,-2
Cc1cc(C)c2nc(Nc3nc(-c4ccccc4)cc(=O)[nH]3)nc(C)c2c1,.,.,.,7,.,3
CC(=O)N=Nc1[nH]c(N)c2ccccc12,4,9,-4,-10,-1,1
COc1ccc(S(=O)(=O)n2nc(OC(C)=O)cc2N(C(C)=O)C(C)=O)cc1,-5,4,-5,32,6,-2
CCOC(=O)c1nc(S(C)(=O)=O)ncc1N1CCOCC1,-7,4,-3,-5,6,0
Cc1cnn(C(=S)NCc2ccc(Cl)cc2)c1,-3,9,-7,74*,-5,-3
SMILES,Lmaj promast,Arbovirus anti,Rad51 HR inh,CHOP inhibitor,PKD1 inh,Wee1 degr inh
O=C(NNc1nc(-c2ccccc2)c2cc(Br)ccc2n1)c1ccc(S(=O)(=O)N2CCCCC2)cc1,2,-11,-2,23,-13,-2
O=C1Nc2ccc(Cl)cc2/C1=C/C1CC=CCC1 (configuration not stated),96*,-11,24,0,3,1
C=C(C)COc1ccc(-c2nc(N)nc(C)c2Oc2ccccc2OC)c(O)c1,21,-6,-2,85*,-13,3
COc1ccc(CC(=O)NCc2cccs2)cc1,0,-20,2,61,3,-2
CSc1ncc(Cl)c(C(=O)C(C#N)c2nc3c(C)cc(C)cc3c(=O)[nH]2)n1 (configuration not stated),-8,41*,15,52,5,0
CN(Cc1ccccc1)C(=O)c1ccc2c(c1)OCO2,-13,-8,0,47,-7,0
COc1cccc2cc(C(C)N(CCCN3CCOCC3)C(=O)Nc3ccccc3)oc12 (configuration not stated),82*,6,-4,-9,-3,-1
O=C(CCC(=O)OCC(=O)c1cccc([N+](=O)[O-])c1)NC1CCCCC1,.,.,3,15,.,1
